Screening results from PubChem.
DAGLB inh: blocks human DAGLB lipase activity | Q8NCG7 | HEK293T DAGLB membrane lysate, EnzChek fluorogenic substrate | inhibition, % at 5.17 µM | 0.059% of 340,000 active | AID 504411; in the data active means inhibition above about 34%
CXCR6 block: blocks human CXCR6 beta-arrestin recruitment. O00574. 0.36% of 360,000 active. AID 602244. inhibition, % at 20 µM. CHO-K1 PathHunter CXCR6 beta-arrestin, luminescence; in the data active means inhibition above about 34%, passing the limit was not always enough;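 further: antagonist mode with CXCL16 agonist at 10 nM final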
iPSC survival up: increases survival of single human iPS cells; survival enhancement, % at 20 µM; hiPSC single-cell survival, ATPlite luminescence; 100% = ROCK inhibitor wells, 0% = DMSO; 0.044% of 360,000 active; AID 602274; in the data active means survival enhancement above about 18%;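 further: cells exposed to compounds for 16 hours before the ATP read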
APJ ag: APJ receptor agonism. 0.11% of 330,000 active. activation, % at 20 µM. P35414. CHO-K1 APJ PathHunter beta-arrestin, luminescence; 0% DMSO wells, 100% apelin;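 active means activation more than six SD over the plate average, tested at 20 µM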
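Test system: CHO-K1 APJ beta-arrestin complementation cell line | Compound: Single test compound dose, 20 µM final, 1% DMSO | Incubation: Compound 90 min 25 °C, reagent 1 h | Measured by: beta-gal luminescence | Read-out basis: APJ–arrestin association signal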
APJ antag: APJ receptor antagonism. CHO-K1 APJ beta-arrestin complementation, luminescence. P35414. 0.32% of 330,000 active. inhibition, % at 20 µM;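 active means inhibition above about 40% at 20 µM, limit read from the data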;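 further: cells challenged with 10 nM apelin-13 agonist together with compound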
CCR6 antag: blocks CCL20-driven beta-arrestin recruitment at human CCR6. 0.49% of 340,000 active. CHO-K1 CCR6 PathHunter beta-arrestin, luminescence, CCL20-stimulated. P51684. AID 493098. inhibition, % at 20 µM;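 active means compounds whose inhibition of the agonist-driven luminescence signal at 20 µM reaches about 50%, limit read from the data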;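 further: cells stimulated with CCL20 at 14 nM final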
Target sequence (P51684 whole entry, looked up): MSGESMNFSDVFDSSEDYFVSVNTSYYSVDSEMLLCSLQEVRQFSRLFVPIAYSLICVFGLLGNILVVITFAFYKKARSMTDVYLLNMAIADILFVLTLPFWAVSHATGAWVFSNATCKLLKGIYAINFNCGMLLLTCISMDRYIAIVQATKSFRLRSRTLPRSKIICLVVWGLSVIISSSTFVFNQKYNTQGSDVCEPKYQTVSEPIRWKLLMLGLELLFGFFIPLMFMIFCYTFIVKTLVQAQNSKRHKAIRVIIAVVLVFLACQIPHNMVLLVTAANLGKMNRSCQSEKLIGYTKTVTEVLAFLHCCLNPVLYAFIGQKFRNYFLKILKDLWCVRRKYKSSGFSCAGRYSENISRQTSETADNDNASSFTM
APJ antag conf: APJ receptor antagonism confirmation; shares compounds with APJ antag; inhibition, % at 20 µM; 66% of 950 active; APJ beta-arrestin recruitment, luminescence, antagonist mode; AID 2766; in the data active means inhibition above about 50%
A number is an active result. In the library only some 0.86% were active in any assay of this set; here they are far more common.

Results for Cc1ccc(C(=O)C2CC2)cc1C ?
DAGLB inh: inactive; CXCR6 block: inactive; iPSC survival up: inactive; CCR6 antag: inactive

Results for CC1CCN(c2nc(-c3cccnc3)nc3scc(-c4ccccc4)c23)CC1 ?
DAGLB inh: inactive; CXCR6 block: inactive; iPSC survival up: inactive; APJ ag: inactive; APJ antag: inactive; CCR6 antag: inactive

What do the screens show for `O=C(NC(O)C(=O)c1cccs1)c1cccnc1` (stereo not drawn)?
DAGLB inh: inactive; CXCR6 block: inactive; iPSC survival up: inactive; APJ ag: inactive; APJ antag: 50; CCR6 antag: inactive; APJ antag conf: inactive

How did CCCCCCCCN1C(=O)[C@H](CC(=O)N2CCSCC2)C[C@@]2(C(=O)OC)CCCCC=C12 do in these assays?
CXCR6 block: inactive; iPSC survival up: inactive

Results for O=C(COC(=O)/C=C/C(=O)OCC(=O)NC12CC3CC(CC(C3)C1)C2)NC12CC3CC(CC(C3)C1)C2 ?
DAGLB inh: inactive; CXCR6 block: inactive; iPSC survival up: inactive; APJ ag: inactive; APJ antag: inactive; CCR6 antag: inactive

Results for O=[N+]([O-])c1ccc(NN=Cc2ccccc2O)nc1 ?
DAGLB inh: inactive; CXCR6 block: inactive; iPSC survival up: inactive

How did Cc1ccc2cc3c(N)c(C(=O)N4CCOCC4)sc3nc2c1 do in these assays?
DAGLB inh: inactive; CXCR6 block: inactive; iPSC survival up: inactive; APJ ag: inactive; APJ antag: inactive; CCR6 antag: inactive

What do the screens show for `CSc1ncccc1C(=O)OCC(=O)c1ccc(S(=O)(=O)N2CCCCC2)cc1`?
DAGLB inh: inactive; CXCR6 block: inactive; iPSC survival up: inactive; APJ ag: inactive; APJ antag: 46; CCR6 antag: inactive; APJ antag conf: inactive

What do the screens show for `COc1ccc(CC(=O)OCC(=O)NCc2ccc3c(c2)OCO3)cc1OC`?
DAGLB inh: inactive; CXCR6 block: inactive; iPSC survival up: inactive; APJ ag: inactive; APJ antag: inactive; CCR6 antag: inactive

How did COc1cccc(C(=O)Oc2cc3c4c(c2)C(C)=CC(C)(C)N4C(=O)C3=O)c1 do in these assays?
DAGLB inh: inactive; CXCR6 block: inactive; iPSC survival up: inactive; APJ ag: inactive; APJ antag: inactive; CCR6 antag: inactive

Results for O=S(=O)(Nc1cccc2cccnc12)c1ccccc1 ?
DAGLB inh: inactive; CXCR6 block: 68.9; iPSC survival up: inactive; APJ ag: inactive; APJ antag: 88.7; CCR6 antag: 90.2; APJ antag conf: 71.6

How did Cc1nc(N2CCc3ccccc3C2)[nH]c(=O)c1Cc1ccccc1 do in these assays?
DAGLB inh: inactive; CXCR6 block: inactive; iPSC survival up: inactive; APJ ag: inactive; APJ antag: inactive; CCR6 antag: inactive

What do the screens show for `COc1ccc(C(=O)NC(=S)Nc2nc(-c3ccc(OC)c(Br)c3)cs2)cc1Br`?
DAGLB inh: inactive; CXCR6 block: inactive; iPSC survival up: inactive; APJ ag: inactive; APJ antag: 42.9; CCR6 antag: inactive; APJ antag conf: inactive

How did Nc1c(C(=O)N2CCCCCC2)oc2ccccc12 do in these assays?
DAGLB inh: inactive; CXCR6 block: inactive; iPSC survival up: inactive; APJ ag: inactive; APJ antag: inactive; CCR6 antag: inactive

How did CC(C)(C)c1ccc(Cn2nc(CC(=O)O)c3ccccc3c2=O)cc1 do in these assays?
DAGLB inh: inactive; CXCR6 block: inactive; iPSC survival up: inactive; APJ ag: inactive; APJ antag: inactive; CCR6 antag: inactive

How did COc1ccc(OCCOc2ccc(/C=C3\C(=N)N4N=C(C)SC4=NC3=O)cc2)cc1 do in these assays?
DAGLB inh: inactive; CXCR6 block: inactive; iPSC survival up: inactive; APJ ag: inactive; APJ antag: inactive; CCR6 antag: inactive

Results for O=C1/C(=C\c2ccc(O)c(O)c2)SC(=S)N1Cc1ccccc1 ?
DAGLB inh: inactive; CXCR6 block: 51.8; iPSC survival up: inactive; APJ ag: inactive; APJ antag: 56.3; CCR6 antag: 71.0; APJ antag conf: 99.5

How did CCC(=O)Nc1ccc(S(=O)(=O)N2CCCCC2)cc1OC do in these assays?
DAGLB inh: inactive; CXCR6 block: inactive; iPSC survival up: inactive; APJ ag: inactive; APJ antag: 41.2; CCR6 antag: inactive; APJ antag conf: inactive

What do the screens show for `O=[N+]([O-])c1cnc(Sc2ccncn2)s1`?
DAGLB inh: inactive; CXCR6 block: 75.0; iPSC survival up: inactive; APJ ag: inactive; APJ antag: 54.7; CCR6 antag: 80.5; APJ antag conf: 67.3

What do the screens show for `CN(/N=C/c1cc([N+](=O)[O-])ccc1O)c1ccccc1`?
DAGLB inh: inactive; CXCR6 block: 48; iPSC survival up: inactive; APJ ag: inactive; APJ antag: 42; CCR6 antag: 64; APJ antag conf: 63

What do the screens show for `O=c1[nH]c(=O)n2c(c1-c1ccccc1)OC(CBr)C2` (stereo not drawn)?
DAGLB inh: inactive; CXCR6 block: inactive; iPSC survival up: inactive

What do the screens show for `COc1cc(/C=C2\SC(=O)N(c3cccc(Cl)c3)C2=O)cc([N+](=O)[O-])c1O`?
DAGLB inh: inactive; CXCR6 block: inactive; iPSC survival up: inactive; APJ ag: inactive; APJ antag: 48.0; CCR6 antag: 67.5; APJ antag conf: 58.5

What do the screens show for `CC(C)C[C@H](N)c1nnc(SCC(=O)Nc2ccc(Br)cc2)o1`?
DAGLB inh: inactive; CXCR6 block: inactive; iPSC survival up: inactive; APJ ag: inactive; APJ antag: inactive; CCR6 antag: inactive

How did CC(C)NC(=O)c1sc2nc(-c3cccs3)cc(-c3cccs3)c2c1N do in these assays?
APJ ag: inactive; APJ antag: 42.4; CCR6 antag: inactive; APJ antag conf: inactive

How did CN1CCc2c(sc(/N=C/c3c[nH]c4ccccc34)c2C(N)=O)C1 do in these assays?
CXCR6 block: inactive; iPSC survival up: inactive; APJ ag: inactive; APJ antag: inactive; CCR6 antag: inactive

Results for CC(NC(=O)c1ccncc1)c1ccc(Cl)cc1Cl (stereo not drawn) ?
DAGLB inh: inactive; CXCR6 block: inactive; iPSC survival up: inactive; APJ ag: inactive; APJ antag: inactive; CCR6 antag: inactive

Results for CCc1ccc(NC(=O)c2ccccc2SC)cc1 ?
DAGLB inh: inactive; CXCR6 block: inactive; iPSC survival up: inactive; APJ ag: inactive; APJ antag: inactive; CCR6 antag: inactive

Results for COc1cc(/C=C2/SC(=S)N(c3c(C)n(C)n(-c4ccccc4)c3=O)C2=O)ccc1O ?
DAGLB inh: inactive; CXCR6 block: 51.2; iPSC survival up: inactive; APJ ag: inactive; APJ antag: 52.7; CCR6 antag: 50.8; APJ antag conf: 92.1

Results for Cc1nc(-n2[nH]c3c(c2=O)CCCC3)[nH]c(=O)c1Cc1ccccc1 ?
DAGLB inh: inactive; CXCR6 block: 40.7; iPSC survival up: inactive; APJ ag: inactive; APJ antag: 50.0; CCR6 antag: 73.8; APJ antag conf: 80.9
